From ChEMBL document CHEMBL1125106, “1-(Thienylalkyl)imidazole-2(3H)-thiones as potent competitive inhibitors of dopamine beta-hydroxylase” (J Med Chem, 1990)

How the values were obtained:
[1] = Antihypertensive activity was determined by its ability to increase DA/NE ratio of mesenteric artery 6 hr after oral administration in fasted SHR (spontaneous hypertensive rat) at the dose of 100 mg/kg (po); assay type: functional
In short: (§1)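 Male fasted SHR given compound orally as a suspension in 50% PEG 400 (0.4 mL/100 g), or vehicle alone. Killed 6 h after dosing. Mesenteric artery homogenized in 0.2 M HClO4 with DTT, EGTA and DHBA internal standard. Catecholamines adsorbed on alumina, eluted with 0.1 M H3PO4, and DA and NE quantified by reverse-phase HPLC. Ratio reported as mean ± SD and compared with vehicle by 2-tailed t test.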

Rattus norvegicus [2] = test: Duration of activity of compound in SHR (spontaneous hypertensive rat) at the dose of 25 mg/kg (po); assay type: functional
In short: (§2)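 Conscious SHR with a carotid catheter externalized at the nape, allowed about 48 h to recover from surgery. Dosed po at 09:00 with vehicle (50% PEG 400) or compound suspension, with treatments reversed the next day in a cross-over design. Mean arterial pressure recorded as 5 min averages and compared with vehicle by paired t test (mean ± SEM, p<0.05).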

[3] = DBH (dopamine beta-hydroxylase) activity expressed as Ki value determined by degree to which compound inhibited conversion of tyramine to octopamine
In short: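 Bovine adrenal medulla DBH, purified in-house (sp act. 44 µmol/min/mg). Incubated at 37 °C, atmospheric pressure, in 0.2 M acetate pH 5.5 with 10 mM ascorbate, 20 mM fumarate, […] and 1300 units catalase. Octopamine formed from tyramine measured by reverse-phase HPLC with fluorescence detection (ex 275, em 315 nm). Six inhibitor and four substrate concentrations tested, DMSO ≤3% final, duplicates; Ki from Dixon analysis.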

Rattus norvegicus [4] = test: Mean arterial blood pressure was determined in SHR (spontaneous hypertensive rat) with administration at peroral dose of 50 mg/kg; assay type: functional; conditions: route oral; in short: as §2
[5] = biological target: T1, Dopamine beta-hydroxylase (Bos taurus, UniProt P15101); test: Inhibitory activity against bovine adrenal dopamine beta-hydroxylase (DBH)
T1 sequence (P15101 whole entry): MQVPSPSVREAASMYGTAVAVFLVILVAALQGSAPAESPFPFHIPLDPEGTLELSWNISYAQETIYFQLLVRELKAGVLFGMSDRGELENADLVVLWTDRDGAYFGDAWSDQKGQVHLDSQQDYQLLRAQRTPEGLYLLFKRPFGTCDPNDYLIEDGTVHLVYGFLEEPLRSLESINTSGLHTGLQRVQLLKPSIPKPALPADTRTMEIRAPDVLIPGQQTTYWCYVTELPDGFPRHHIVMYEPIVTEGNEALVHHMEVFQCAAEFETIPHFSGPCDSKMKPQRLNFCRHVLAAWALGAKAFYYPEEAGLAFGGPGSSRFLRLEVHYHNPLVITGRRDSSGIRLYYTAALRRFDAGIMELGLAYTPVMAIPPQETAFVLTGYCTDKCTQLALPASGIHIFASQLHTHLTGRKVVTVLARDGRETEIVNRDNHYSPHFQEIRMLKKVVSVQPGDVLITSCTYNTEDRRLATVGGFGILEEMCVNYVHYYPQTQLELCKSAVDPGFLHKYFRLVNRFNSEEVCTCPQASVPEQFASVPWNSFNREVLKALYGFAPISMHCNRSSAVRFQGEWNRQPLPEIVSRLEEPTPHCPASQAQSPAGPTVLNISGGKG
In short: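 Commercial bovine DBH, assayed by oxygen consumption on an oxygen electrode at 25.0 °C. Mixture contained 2 mM ascorbic acid, 10 mM sodium fumarate, catalase and 10 mM tyramine in 0.1 M sodium acetate pH 5.0. Rates corrected for nonenzymatic ascorbate oxidation. IC50 from duplicates in at least three separate experiments, mean ± SD.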

Rattus norvegicus [6] = test: Mean arterial blood pressure was determined in SHR (spontaneous hypertensive rat) with administration at the dose of 100 mg/kg (po); assay type: functional; in short: as §2
Rattus norvegicus [7] = test: Mean arterial blood pressure was determined in SHR (spontaneous hypertensive rat) with control at a peroral dose of 50 mg/kg; assay type: functional; conditions: route oral; in short: as §2
Rattus norvegicus [8] = test: Duration of activity of compound in SHR (spontaneous hypertensive rat) at the dose of 50 mg/kg (po); assay type: functional; in short: as §2
Rattus norvegicus [9] = test: Mean arterial blood pressure was determined in SHR (spontaneous hypertensive rat) with administration at peroral dose of 25 mg/kg; assay type: functional; conditions: route oral; in short: as §2
Rattus norvegicus [10] = test: Mean arterial blood pressure was determined in SHR (spontaneous hypertensive rat) with control at a peroral dose of 100 mg/kg; assay type: functional; conditions: route oral; in short: as §2
[11] = Antihypertensive activity was determined by its ability to increase DA/NE ratio of mesenteric artery 6 hr after oral administration in fasted SHR at the dose of 50 mg/kg (po); assay type: functional; in short: as §1
Rattus norvegicus [12] = test: Mean arterial blood pressure was determined in SHR (spontaneous hypertensive rat) with control at a peroral dose of 25 mg/kg; assay type: functional; conditions: route oral; in short: as §2
[13] = Antihypertensive activity determined as ability to increase tissue DA/NE ratio of mesenteric artery 6 hr after oral administration in fasted SHR (spontaneous hypertensive rat); assay type: functional; in short: as §1
[14] = Antihypertensive activity as ability to increase tissue DA/NE ratio of mesenteric artery 6 hr after oral administration in fasted SHR (spontaneous hypertensive rat) at the dose of 25 mg/kg (po); assay type: functional; in short: as §1
Rattus norvegicus [15] = test: Duration of activity of compound in SHR (spontaneous hypertensive rat) at the dose of 100 mg/kg (po); assay type: functional; in short: as §2

Row | Ki [3] | IC50 [5] | SMILES | further results
1 | 25.5 nM | 114 nM | Sc1nccn1CCc1cccs1 | DA/NE ratio [1]: 0.333; Duration (Rattus norvegicus [2]): <1 h; Mean arterial blood pressure (Rattus norvegicus [4]): 137 mmHg; Mean arterial blood pressure (Rattus norvegicus [6]): 126 mmHg; Mean arterial blood pressure (Rattus norvegicus [7]): 172 mmHg; Duration (Rattus norvegicus [8]): 8 h; Mean arterial blood pressure (Rattus norvegicus [9]): 137 mmHg; Mean arterial blood pressure (Rattus norvegicus [10]): 170 mmHg; DA/NE ratio [11]: 0.269; Mean arterial blood pressure (Rattus norvegicus [12]): 148 mmHg; DA/NE ratio [13]: 0.072; DA/NE ratio [14]: 0.214; Duration (Rattus norvegicus [15]): 20 h
2 | 60 nM | 210 nM | Fc1cc(F)cc(Cn2cc[nH]c2=S)c1 | 
3 | 740 nM | 4800 nM | Sc1nccn1Cc1cccs1 | 
4 |  | 4600 nM | Fc1ccc(Cn2ccnc2S)s1 | 
5 | 1400 nM | 3600 nM | Sc1nccn1CCCCc1cccs1 | 
6 | 25 nM | 130 nM | Sc1nccn1CCc1ccsc1 | 
7 | 480 nM | 1900 nM | Sc1nccn1CCCc1cccs1 | 
8 | 160 nM | 491 nM | Cc1ccc(CCn2ccnc2S)s1 | 
9 |  | 5300 nM | Sc1nccn1Cc1ccsc1 | 
10 |  | 6300 nM | S=c1[nH]ccn1Cc1ccco1 | 
11 |  | 1000 nM | Sc1nccn1Cc1ccc(Cl)s1 | 
